pIC50: −log10 of the molar value. Converted amounts (≈) assume the structure as drawn.

We go through 20 compounds from ChEMBL document CHEMBL1141897, “Pyrrolidinedione derivatives as antibacterial agents with a novel mode of action” (Bioorg Med Chem Lett, 2005).

Holding throughout (type): functional
Test [1] has as its system Staphylococcus aureus. The test is described as follows: Minimum inhibitory concentration of the compound against Staphylococcus aureus 133 strain was determined. The essentials:
(§1)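 Whole-cell MIC panel of the Gram-positive S. aureus 133 and S. pneumoniae G9A, plus two E. coli strains: Neumann (wild type) and HN818 (efflux pump deletion strain).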

The subject of test [2] is Escherichia coli. The test is described as follows: Inhibitory concentration of the compound against Escherichia coli was determined.
In test [3] the test system is Streptococcus pneumoniae. The test is described as follows: Minimum inhibitory concentration against Streptococcus pneumoniae G9A strain was determined.
The subject of test [4] is Escherichia coli. Put plainly: Minimum inhibitory concentration of the compound againstEscherichia coli HN818 strain was determined. The essentials: as §1
Test [5] concerns Escherichia coli. The test is described as follows: Minimum inhibitory concentration of the compound againstEscherichia coli Neumann strainwas determined. In outline:
as §1

Test [6] has as its system Staphylococcus aureus. Put plainly: Inhibitory concentration of the compound against Staphylococcus aureus was determined.

For the compound `C/C=C/C=C/C(=O)N[C@@H](CC(=O)N[C@H](C(=O)[C@@H]1C(=O)N(NC)C(=O)[C@H]1C)C(C)C)c1ccccc1`, the MIC is 4 µg/mL (≈ 8.29 µM) in test [1], 16 µg/mL (≈ 33.2 µM) in test [3], 8 µg/mL (≈ 16.6 µM) in test [4] and above 64 µg/mL in test [5]. Also, the pIC50 in test [2] is 7.85; in test [6], 6.98.
Take `C/C=C/C=C/C(=O)N[C@@H](CC(=O)N[C@H](C(=O)[C@@H]1C(=O)N(C)C(=O)[C@H]1C)C(C)C)c1ccccc1`: the minimal inhibitory concentration (MIC) in test [1] was 16 µg/mL (≈ 34.2 µM); in test [3] it was above 64 µg/mL; in test [4], 16 µg/mL (≈ 34.2 µM); in test [5], above 64 µg/mL. Also, the values for the pIC50 in test [2] and in test [6] were 7.60 and 6.68, respectively.
With `CC(C)[C@H](NC(=O)C[C@H](NC(=O)/C=C/c1ccccc1)c1ccccc1)C(=O)[C@@H]1C(=O)NC(=O)[C@H]1C`, the minimal inhibitory concentration (MIC) in test [1] is 8 µg/mL (≈ 16.3 µM); in test [3], 32 µg/mL (≈ 65.4 µM); in test [4], 2 µg/mL (≈ 4.09 µM); in test [5], 32 µg/mL (≈ 65.4 µM). The negative-log IC50 (pIC50) in test [2] is 8.05; in test [6], 7.12.
Regarding `C/C=C/C=C/C(=O)N[C@@H](CC(=O)N[C@H](C(=O)C1C(=O)NC(=O)CC1C)C(C)C)c1ccccc1` (stereo not given in full), the minimal inhibitory concentration (MIC) in test [1], in test [3], in test [4] and in test [5] was above 64 µg/mL throughout. The pIC50 is below 6.52 in test [2] and below 6.00 in test [6].
`C/C=C/C=C/C(=O)N[C@@H](CC(=O)N[C@H](C(=O)[C@@H]1C(=O)N(N(C)C)C(=O)[C@H]1C)C(C)C)c1ccccc1`: the minimal inhibitory concentration (MIC) in test [1] was 4 µg/mL (≈ 8.05 µM); in test [3], 16 µg/mL (≈ 32.2 µM); in test [4], 4 µg/mL (≈ 8.05 µM); in test [5] it was above 64 µg/mL. The negative-log IC50 (pIC50) is 7.48 in test [2] and 6.62 in test [6].
In the case of `C/C=C/C=C/C(=O)N[C@@H](CC(=O)N[C@H](C(=O)[C@@H]1C(=O)N(C)C(=O)[C@H]1CC)C(C)C)c1ccccc1`, the MIC in test [1], in test [3], in test [4] and in test [5] was above 64 µg/mL in each case. Besides, the pIC50 in test [2] is below 6.70; in test [6], below 6.00.
As to `CC(C)[C@H](NC(=O)C[C@H](NC(=O)/C=C/c1ccc(Cl)c(Cl)c1)c1ccccc1)C(=O)[C@@H]1C(=O)NC(=O)[C@H]1C`, the minimum inhibitory concentration (MIC) in test [1] came to 2 µg/mL (≈ 3.58 µM); in test [3], 32 µg/mL (≈ 57.3 µM); in test [4], 1 µg/mL (≈ 1.79 µM); in test [5] it was 8 µg/mL (≈ 14.3 µM). The values for the pIC50 in test [2] and in test [6] were 8.15 and 6.54, respectively.
Turning to `COc1cccc(/C=C/C(=O)N[C@@H](CC(=O)N[C@H](C(=O)[C@@H]2C(=O)NC(=O)[C@H]2C)C(C)C)c2ccccc2)c1`, the minimal inhibitory concentration (MIC) in test [1] is 4 µg/mL (≈ 7.7 µM); in test [3] it was 16 µg/mL (≈ 30.8 µM); in test [4], 2 µg/mL (≈ 3.85 µM); in test [5] it was 32 µg/mL (≈ 61.6 µM). Also, the values for the pIC50 in test [2] and in test [6] were 8.40 and 7.37, respectively.
As to `C/C=C/C=C/C(=O)N[C@@H](CC(=O)N[C@H](C(=O)[C@@H]1C(=O)N(CCOC)C(=O)[C@H]1C)C(C)C)c1ccccc1`, the minimum inhibitory concentration (MIC) is 64 µg/mL (≈ 125 µM) in test [1], 64 µg/mL (≈ 125 µM) in test [3], above 64 µg/mL in test [4] and above 64 µg/mL in test [5]. In addition, the pIC50 in test [2] is 6.82; in test [6], 5.89.
On to `CC(C)[C@H](NC(=O)C[C@H](NC(=O)/C=C/c1c[nH]cn1)c1ccccc1)C(=O)[C@@H]1C(=O)NC(=O)[C@H]1C`, for which the minimum inhibitory concentration (MIC) in test [1] is above 64 µg/mL; in test [3] it was above 64 µg/mL; in test [4] it was 64 µg/mL (≈ 133 µM); in test [5], above 64 µg/mL. Besides, the pIC50 was 8.22 in test [2] and 6.82 in test [6].
Take `C/C=C/C=C/C(=O)N[C@@H](CC(=O)N[C@H](C(=O)[C@@H]1C(=O)N(OCC)C(=O)[C@H]1C)C(C)C)c1ccccc1`: the MIC in test [1] is 8 µg/mL (≈ 16.1 µM); in test [3] it was 32 µg/mL (≈ 64.3 µM); in test [4], 64 µg/mL (≈ 129 µM); in test [5], above 64 µg/mL. The results for the negative logarithm of the IC50 (pIC50) in test [2] and in test [6] were 7.00 and 6.91, respectively.
Take `CC(C)[C@H](NC(=O)C[C@H](NC(=O)/C=C/c1ccc(-c2ccccc2)cc1)c1ccccc1)C(=O)[C@@H]1C(=O)NC(=O)[C@H]1C`: the MIC in test [1] was 2 µg/mL (≈ 3.54 µM); in test [3], 16 µg/mL (≈ 28.3 µM); in test [4], above 64 µg/mL; in test [5] it was above 64 µg/mL. The results for the pIC50 in test [2] and in test [6] were 7.43 and 6.27, respectively.
Consider `C/C=C/C=C/C(=O)N[C@@H](CC(=O)N[C@H](C(=O)[C@@H]1C(=O)N(C2CC2)C(=O)[C@H]1C)C(C)C)c1ccccc1`, for which the minimum inhibitory concentration (MIC) in test [1], in test [3], in test [4] and in test [5] was above 64 µg/mL each time. In addition, the pIC50 is 7.22 in test [2] and 5.59 in test [6].
Consider `C/C=C/C=C/C(=O)N[C@@H](CC(=O)N[C@H](C(=O)[C@@H]1C(=O)NC(=O)[C@H]1C)C(C)C)c1ccccc1`, for which the MIC in test [1] is 8 µg/mL (≈ 17.6 µM); in test [3], 32 µg/mL (≈ 70.6 µM); in test [4], 4 µg/mL (≈ 8.82 µM); in test [5], 32 µg/mL (≈ 70.6 µM). Also, the pIC50 is 8.22 in test [2] and 7.02 in test [6].
Turning to `C/C=C/C=C/C(=O)N[C@@H](CC(=O)N[C@H](C(=O)C1CC(C)C(=O)NC1=O)C(C)C)c1ccccc1` (stereo not given in full), the MIC in test [1], in test [3], in test [4] and in test [5] was above 64 µg/mL each time. Moreover, the negative-log IC50 (pIC50) in test [2] was 6.53; in test [6], below 6.00.
In the case of `C/C=C/C=C/C(=O)N[C@@H](CC(=O)N[C@H](C(=O)[C@H]1CC(=O)N(C)C1=O)C(C)C)c1ccccc1`, the minimal inhibitory concentration (MIC) in test [1], in test [3], in test [4] and in test [5] was above 64 µg/mL each time. Also, the pIC50 in test [2] is below 6.70; in test [6] it was below 6.00.
For the compound `CC(C)[C@H](NC(=O)C[C@H](NC(=O)/C=C/C(=O)O)c1ccccc1)C(=O)[C@@H]1C(=O)NC(=O)[C@H]1C`, the MIC in test [1], in test [3], in test [4] and in test [5] was above 64 µg/mL throughout. Besides, the negative logarithm of the IC50 (pIC50) in test [2] was 8.70; in test [6] it was 6.50.
Consider `C/C=C/C=C/C(=O)N[C@@H](CC(=O)N[C@H](C(=O)C1CCC(=O)NC1=O)C(C)C)c1ccccc1` (stereo not given in full), for which the MIC in test [1], in test [3], in test [4] and in test [5] was above 64 µg/mL in each case. For the same compound, the results for the pIC50 in test [2] and in test [6] were below 6.52 and below 6.00, respectively.
With `C/C=C/C=C/C(=O)N[C@@H](CC(=O)N[C@H](C(=O)[C@@H]1C(=O)NC(=O)C1(C)C)C(C)C)c1ccccc1`, the MIC in test [1], in test [3], in test [4] and in test [5] was above 64 µg/mL throughout. Moreover, the results for the negative-log IC50 (pIC50) in test [2] and in test [6] were 7.27 and 6.05, respectively.
For the compound `C/C=C/C=C/C=C/C(=O)N[C@@H](CC(=O)N[C@H](C(=O)[C@@H]1C(=O)NC(=O)[C@H]1C)C(C)C)c1ccccc1`, the minimum inhibitory concentration (MIC) was 8 µg/mL (≈ 16.7 µM) in test [1], 8 µg/mL (≈ 16.7 µM) in test [3], 32 µg/mL (≈ 66.7 µM) in test [4] and above 64 µg/mL in test [5]. Also, the negative logarithm of the IC50 (pIC50) was 7.89 in test [2] and 6.52 in test [6].
